From ChEMBL document CHEMBL5385951, “Accraspiroketides A-B, Phenylnaphthacenoid-Derived Polyketides with Unprecedented [6 + 6+6 + 6] + [5 + 5] Spiro-Architecture” (2024) come the findings set out here.

Common to all, as to assay type: functional
One assay has as its system Staphylococcus aureus. The assay is described as follows: Antibacterial activity against Staphylococcus aureus ATCC 25923 assessed as inhibition of bacterial growth incubated for 24 hrs by broth microdilution method. (Dilution methods test growth across graded concentrations, often in twofold steps.)
The next assay concerns Enterococcus faecalis. The assay is described as follows: Antibacterial activity against Enterococcus faecalis ATCC 29212 assessed as inhibition of bacterial growth incubated for 24 hrs by broth microdilution method.
Assay [1] relates to Enterococcus faecium. The assay is described as follows: Antibacterial activity against Enterococcus faecium clinical isolate K59-68 assessed as inhibition of bacterial growth incubated for 24 hrs by broth microdilution method. The procedure, abridged:
(§1)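 Broth microdilution per published protocols (CLSI dilution method for aerobically growing bacteria). E. faecium strains K59-68 and K60-39 are clonal complex 17 sub-cluster clinical bloodstream isolates from patients at University Hospital of North Norway. Ampicillin served as positive control and DMSO as negative control. MIC was determined from triplicate assays.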

In assay [2] the test system is Enterococcus faecium. The assay can be described thus: Antibacterial activity against Enterococcus faecium clinical isolate K60-39 assessed as inhibition of bacterial growth incubated for 24 hrs by broth microdilution method. The procedure, abridged: as §1

Converted amounts (≈) assume the structure as drawn.

`COc1cc2c(c(O)c1Cl)C(=O)c1c(cc3c(Cl)c(O)cc4c3c1O[C@@]41C(C)=C(C(=O)O)C(Cl)=C1Cl)C2(C)C`: the minimum inhibitory concentration (MIC) (as a rule, the lowest concentration found to suppress growth) amounted to 6.3 µg/mL (≈ 10.4 µM) in the assay with Staphylococcus aureus, 3.1 µg/mL (≈ 5.1 µM) with Enterococcus faecalis, 1.5 µg/mL (≈ 2.47 µM) in the assay on Enterococcus faecium [1] and 4.7 µg/mL (≈ 7.73 µM) in the assay on Enterococcus faecium [2].
For `COc1cc2c(c(O)c1Cl)C(=O)c1c(cc3cc(O)cc4c3c1O[C@@]41C(C)=C(C(=O)O)C(Cl)=C1Cl)C2(C)C` the same measures were 3.1 µg/mL (≈ 5.4 µM), 3.1 µg/mL (≈ 5.4 µM), 1.5 µg/mL (≈ 2.61 µM) and 4 µg/mL (≈ 6.97 µM).
For `CC1(C)S[C@@H]2[C@H](NC(=O)[C@H](N)c3ccccc3)C(=O)N2[C@H]1C(=O)O` [AMPICILLIN] the same measures were 0.5 µg/mL (≈ 1.43 µM), 1 µg/mL (≈ 2.86 µM), 1.5 µg/mL (≈ 4.29 µM) and 25 µg/mL (≈ 71.5 µM).
